Source: publication PMC7088158 (International Journal of Peptide Research and Therapeutics, 2006)

Assays:
[1] = biological target: T1, Human erythrocyte calpain I (Homo sapiens, UniProt P07384); assay type: biochemical; settings: pH 7.5
T1 sequence (P07384 1-714): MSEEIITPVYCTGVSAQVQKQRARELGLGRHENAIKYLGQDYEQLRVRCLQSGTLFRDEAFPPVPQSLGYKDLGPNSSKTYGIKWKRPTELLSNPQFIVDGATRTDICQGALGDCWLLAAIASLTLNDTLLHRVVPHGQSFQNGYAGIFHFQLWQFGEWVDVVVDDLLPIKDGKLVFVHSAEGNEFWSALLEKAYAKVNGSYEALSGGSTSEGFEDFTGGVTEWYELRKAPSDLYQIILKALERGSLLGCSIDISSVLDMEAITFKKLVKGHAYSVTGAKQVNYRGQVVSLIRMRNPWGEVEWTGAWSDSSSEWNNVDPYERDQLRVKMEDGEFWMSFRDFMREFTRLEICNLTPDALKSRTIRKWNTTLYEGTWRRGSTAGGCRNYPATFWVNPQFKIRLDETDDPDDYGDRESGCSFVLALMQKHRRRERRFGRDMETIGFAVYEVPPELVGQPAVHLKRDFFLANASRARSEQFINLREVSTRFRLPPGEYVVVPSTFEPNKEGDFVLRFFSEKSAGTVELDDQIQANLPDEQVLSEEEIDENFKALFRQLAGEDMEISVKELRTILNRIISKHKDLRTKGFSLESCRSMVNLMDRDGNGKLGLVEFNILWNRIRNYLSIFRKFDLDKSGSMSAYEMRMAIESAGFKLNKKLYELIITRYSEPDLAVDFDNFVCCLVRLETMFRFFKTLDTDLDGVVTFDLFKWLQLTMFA
T1 sequence (P04632 1-268 partner): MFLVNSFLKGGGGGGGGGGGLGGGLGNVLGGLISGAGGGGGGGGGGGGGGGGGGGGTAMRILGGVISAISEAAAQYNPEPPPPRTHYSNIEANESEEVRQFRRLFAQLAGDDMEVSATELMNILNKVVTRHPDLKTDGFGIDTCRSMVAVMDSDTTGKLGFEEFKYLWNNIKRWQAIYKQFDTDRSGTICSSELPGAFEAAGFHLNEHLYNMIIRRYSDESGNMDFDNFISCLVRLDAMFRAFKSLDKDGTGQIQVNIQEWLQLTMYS

trypsin = settings: pH 7.5
[2] = Aqueous solubility of the substrates; assay type: physicochemical; settings: standard form (CFO-1 N-terminus, Lys(BHQ-2)-amide C-terminus)
[3] = test system: primary hippocampal neurons; assay: Live cell imaging of probe entry and fluorescence in primary hippocampal neurons; assay type: cell-based, rat; settings: cA 1 μM preloaded 30 min in Ca2+-free buffer, ionomycin 5 μM then CaCl2 0.2 mM
Outline: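 Hippocampal neurons from E18 rat hippocampi, papain-dissociated (2 mg/mL, 30 min, 37 °C), plated at 1 × 10^5 cells/well on poly-D-lysine cover glasses and used at 9–12 DIV. Medium was Neurobasal/B27 with 1% FBS and glutamate, half-replaced on days 4 and 7. Confocal imaging at 37 °C, 20× air objective, 543 nm excitation, 560–615 nm emission, frames every 1–2 min.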

α-chymotrypsin = α-chymotrypsin (Bos taurus, UniProt P00766, DEL14-15/DEL147-148); settings: pH 7.5
primary cortical neurons = assay: Live cell imaging of probe entry and fluorescence in primary cortical neurons; assay type: cell-based, rat; settings: washed
Outline: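 Cortical neurons from E18 rat cortices, papain-dissociated (2 mg/mL, 30 min, 37 °C), plated at 1 × 10^5 cells/well on poly-D-lysine-coated chambered cover glasses in Neurobasal/B27 medium and used at 5 DIV. Confocal live imaging used a 20× air objective at 37 °C, with 543 nm excitation and emission collected at 560–615 nm. Frames were taken every 1–2 min.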

Substance | Effectiveness as calpain substrate, in words [1] | Stability to chymotrypsin, in words (α-chymotrypsin) | other results
PLVAERP [cXc] | dramatically reduced the effectiveness of calpain processing | – | –
PLFAER [cW] | far superior calpain substrate compared to cA | – | Stability to trypsin, in words (trypsin): poor stability
VVQAGI [cM] | – | – | Solubility, in words [2]: very poorly soluble
VVTAEA [cJ] | – | – | Solubility, in words [2]: very poorly soluble
GSGTSS [cA] | proceeded only partially | – | Intracellular fluorescence on activation of calpain pathways by ionomycin [3]: fluorescence was observed
PLLAERP [cXe] | improved calpain substrate | very much more stable to chymotrypsin | Intracellular fluorescence following ionomycin (primary cortical neurons; cXe 2 μM 40 min, ionomycin 5 μM): increased intracellular fluorescence; Entry into cells without transporter sequence (primary cortical neurons; cXe 2 μM preloaded 40 min, confocal imaging 37 °C): proved to enter cells without a transporter sequence
PLGAERP [cXa] | rather similar as a calpain substrate to its parent | affected remarkably little | –
EVYGM*M* [cG] | – | – | Solubility, in words [2]: very poorly soluble
PLLAERP [cXg] | – | significantly improved | –
PLLAERP [cXb] | at least as an effective calpain substrate as its parent | considerably improved chymotryptic stability | –
PLLAERP [cXf] | – | little improvement | –
